Data as given in publication PMC4059944 (Nature, 2014).
Where “and” joins values, the source holds several entries; their conditions need not be identical. Equal values may be shown once. Ends that are not written are not given here.

What was measured:
[1] = Multi-angle laser scattering; assay type: physicochemical, yeast (S. cerevisiae); details: size exclusion chromatography - MALS
Method in brief: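 Recombinant His-tagged full-length yeast Ctf4, expressed in E. coli BL21(DE3)-CodonPlus (1 mM IPTG, 37°C, 2 h), purified by Ni-NTA, Mono Q ion exchange and Superdex 200 gel filtration. About 100 μg loaded onto an HPLC size-exclusion column equilibrated in 150 mM NaCl, 20 mM Tris pH 8.0, 1 mM DTT. Eluate read by 8-angle light scattering and refractive index detectors.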

[2] = Native mass spectrometry, oligomeric state; assay type: physicochemical, yeast (S. cerevisiae); details: nano-electrospray, 500 mM ammonium acetate
SEC-MALS = target: the molecule itself; experiment: SEC-MALS
[3] = target: T1, fluorescein-labelled yeast Sld5 peptide (1-19) (S. cerevisiae); experiment: fluorescence polarisation
T1 peptide: fluorescein-MDINIDDILAELDKETTAV

Ctf4CTD = experiment: Analytical gel filtration of Ctf4CTD - GINS; assay type: binding, yeast (S. cerevisiae); details: Superdex S200, 20 mM HEPES pH 7.2, 140 mM KCl, full-length or N-terminally truncated Sld5
[4] = target: T2, Ctf4 N-terminal deletion (Ctf4CTD, aa 461-927) (S. cerevisiae, UniProt Q01454 461-927); experiment: negative-stain single-particle electron microscopy
T2 sequence: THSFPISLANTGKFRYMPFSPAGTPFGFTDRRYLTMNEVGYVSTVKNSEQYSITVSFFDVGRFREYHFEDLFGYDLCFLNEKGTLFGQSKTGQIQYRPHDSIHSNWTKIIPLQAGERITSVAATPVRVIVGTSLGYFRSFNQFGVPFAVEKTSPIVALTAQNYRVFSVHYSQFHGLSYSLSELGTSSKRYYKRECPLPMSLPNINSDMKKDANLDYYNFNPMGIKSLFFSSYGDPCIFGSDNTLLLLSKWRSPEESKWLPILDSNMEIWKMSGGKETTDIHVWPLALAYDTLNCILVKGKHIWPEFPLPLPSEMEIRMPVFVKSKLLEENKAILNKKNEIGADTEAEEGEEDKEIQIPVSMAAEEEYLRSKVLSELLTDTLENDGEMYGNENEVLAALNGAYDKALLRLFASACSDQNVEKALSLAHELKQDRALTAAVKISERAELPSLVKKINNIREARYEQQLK

B1: Ctf4CTD (yeast Ctf4 amino acids 471 to 927) (domain or fragment)
chain: TGKFRYMPFSPAGTPFGFTDRRYLTMNEVGYVSTVKNSEQYSITVSFFDVGRFREYHFEDLFGYDLCFLNEKGTLFGQSKTGQIQYRPHDSIHSNWTKIIPLQAGERITSVAATPVRVIVGTSLGYFRSFNQFGVPFAVEKTSPIVALTAQNYRVFSVHYSQFHGLSYSLSELGTSSKRYYKRECPLPMSLPNINSDMKKDANLDYYNFNPMGIKSLFFSSYGDPCIFGSDNTLLLLSKWRSPEESKWLPILDSNMEIWKMSGGKETTDIHVWPLALAYDTLNCILVKGKHIWPEFPLPLPSEMEIRMPVFVKSKLLEENKAILNKKNEIGADTEAEEGEEDKEIQIPVSMAAEEEYLRSKVLSELLTDTLENDGEMYGNENEVLAALNGAYDKALLRLFASACSDQNVEKALSLAHELKQDRALTAAVKISERAELPSLVKKINNIREARYEQQLK
With B1 the “oligomeric state in solution (MALS)” value [1] was “stable trimer in solution”, the “oligomeric state in solution (native mass spectrometry)” value [2] was “stable trimer in solution” and the “stoichiometry N” value (SEC-MALS) was 3. The “fold tighter association than the Pol1 motif” value [3] was ~5 fold.

B2: GINSPsf1ΔC (Strep III-tagged, for electron microscopy) (complex)
chain 1: MGYYDIDDVLADGTEFPCKFQYDIPGLGYLENNPGRPITKNTKLSLPLWLARILAIVGGDEALVDEEPVPFVELLPPDMFSTKVMNAIKTDPVALDLHSINSHFFSLAIKWIMLFSEKELANVVSELLLQRAQELNHHASSLSIDLNADSTGKNSANTNIATSTFLLKLEEMEKEIYKKSHESYKDTKRWMFKK
chain 2: MYGDLGNKLVLEAKRTKQLYARSNQDVNLPMYHEDIIRNILKEVSNLRKNTEYLKEQQQLGMLDDKVAKCQYFVTLLCMERNKRCLLAYQRLRTDILDSMAWNNNGLDLMSSITFSQQDTNNLSHQEQEYLKEYCDLITDLKSGDLVDIDLSGSLVPPSDVFID
chain 3: MSLPAHLQQTFSPEEIQFIVENEPIKIFPRITTRQKIRGDDRGTGNHTRWQLITTDDKALNNMVAMRSTEVVLWIALLLKQQSKCSIVAPQWLTTKELDRKIQYEKTHPDRFSELPWNWLVLARILFNKAKDDFHDPIHELRGKIQDLREIRQIKVLKGLKYLNESHLQLDNLSLLEINELRPFITEIMDKLREIHTASLTAGTENDEEEFNI
chain 4: MDINIDDILAELDKETTAVDSTKITQGSSSTTHRDANTIVGSSLDLNDKTQIYVSPQQDFSDLMKSWKNERCSPELLPYPHQLMKRLLNRISMQSQLIENISMGFLDMQNASNANPPMPNESKLPLLCMETELERLKFVIRSYIRCRLSKIDKFSLYLRQLNEDENSLISLTDLLSKDEIKYHDTHSLIWLKLVNDSILKYMPEELQAINDTEGSVNMIDEPDWNKFVFIHVNGPPDGKWNEDPLLQENEFGKPCYTVTIPDLKEEVELTIGSIYVMRYEVIRDLLRDDKVALI
In the case of B2, the “Ctf4 - GINS interaction” value (Ctf4CTD) is reported as “dependent upon the unstructured tail at the N-terminus of the Sld5 subunit of GINS” and the “stoichiometry N” value [4] is reported as 1 copies of GINS per Ctf4CTD trimer and 2 copies of GINS per Ctf4CTD trimer and 3 copies of GINS per Ctf4CTD trimer.
